Calls of active or inactive are those of the source.
Columns and labels:
[1] = test system: Paracentrotus lividus; experiment: Antimitotic activity in sea urchin embryo assessed as cleavage arrest exposed 8 to 15 mins after fertilization 45 to 55 mins before first mitotic cycle completion measured at 2.5 to 5.5 hrs post dose; format: functional
How it was run: (§1)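 Paracentrotus lividus eggs, fertilized in filtered seawater, cultured as monolayer (up to 2000 embryos/mL) at room temperature. Exposed 8–15 min post-fertilization to 2-fold decreasing concentrations (DMSO stock diluted in EtOH; final DMSO ≤0.05%, EtOH ≤1%). Cleavage alteration scored at 8-cell, arrest at early blastula stage (2.5–5.5 h). Effective threshold concentration reported; duplicate measurements.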

[2] = test system: Paracentrotus lividus; experiment: Antimitotic activity in early pluteus stage of sea urchin embryo assessed as growth inhibition of skeletal spicules at 1 uM; format: functional, tissue-based; details: Spicule
How it was run: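 P. lividus embryos (gametes by intracoelomic 0.5 M KCl, fertilized in filtered seawater, room temperature, paddle agitation 60 rpm); compound from 10 mM DMSO stock diluted 10-fold in 96% EtOH; growth of skeletal spicules scored by light microscopy at early pluteus stage.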

[3] = test system: Paracentrotus lividus; experiment: Antimitotic activity in sea urchin free-swimming blastulae assessed as microtubule destabilization by measuring embryo spinning exposed 8 to 10 hrs after fertilization measured after 15 mins to 20 hrs; format: functional, Blastula
How it was run: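 Free-swimming P. lividus blastulae just after hatching (8–10 h post-fertilization) from same culture, exposed in seawater to 2-fold decreasing concentrations (DMSO stock diluted in EtOH). Settling to well bottom with rapid spinning around animal-vegetal axis scored by light microscopy over 15 min–20 h. Effective threshold concentration; duplicate measurements.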

[4] = Antiproliferative activity against human NCI60 cells at 10 uM after 48 hrs by SRB assay relative to control; format: functional; details: NCI60, 48 h, read-out: GI
[5] = test system: Paracentrotus lividus; experiment: Antimitotic activity in sea urchin embryo assessed as cleavage alteration exposed 8 to 15 mins after fertilization 45 to 55 mins before first mitotic cycle completion measured at 2.5 to 5.5 hrs post dose; format: functional; how it was run: as §1
[6] = Antiproliferative activity against human MOR cells measured after 3 days by Celltiter-Glo assay; format: functional, cell-based; details: 72 h
How it was run: (§2)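 Cells in ATCC-recommended medium, STR-authenticated, mycoplasma-tested; 3-day exposure to varying concentrations; viability by CellTiter-Glo luminescence normalized to DMSO control; IC50 from logistic nonlinear regression; mean of three independent experiments.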

[7] = Cell cycle arrest in human MDA-MB-468 cells assessed as accumulation in sub-G1 phase at 1 uM measured after 24 hrs by DNA dye based flow cytometry; format: functional
How it was run: (§3)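 Cells exposed to 1 µM compound or 0.1% DMSO for 24 h; stained with bivariate cell cycle kit (DNA dye); Sub-G1, G1, S and G2/M fractions by flow cytometry as mean percentage with standard error; two independent experiments in duplicate.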

[8] = Antiproliferative activity against human MDA-MB-468 cells measured after 48 hrs by SRB assay; format: functional, cell-based; details: MDA-MB-468, 48 h
[9] = Antiproliferative activity against human MDA-MB-468 cells measured after 96 hrs by Celltiter-Glo assay; format: functional, cell-based; details: MDA-MB-468, 96 h
How it was run: (§4)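 Cells plated 24 h, then treated 96 h with 0.1% DMSO or concentrations […]; growth by CellTiter-Glo luminescence, normalized to DMSO control; IC50 from dose–response curves by logistic nonlinear regression; mean of three independent experiments.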

[10] = Antiproliferative activity against human adriamycin-resistant MOR cells measured after 3 days by Celltiter-Glo assay; format: functional, cell-based; details: 72 h; how it was run: as §2
[11] = Antiproliferative activity against human MDA-MB-231 cells measured after 96 hrs by Celltiter-Glo assay; format: functional, cell-based; details: MDA-MB-231, 96 h; how it was run: as §4
[12] = Antiproliferative activity against human A2780/ADR cells measured after 3 days by Celltiter-Glo assay; format: functional, cell-based; details: 72 h; how it was run: as §2
[13] = Antiproliferative activity against human A2780cis cells measured after 3 days by Celltiter-Glo assay; format: functional, cell-based; details: A2780cisR, 72 h; how it was run: as §2
[14] = Antiproliferative activity against human TOV112D cells measured after 96 hrs by Celltiter-Glo assay; format: functional, cell-based; how it was run: as §4
[15] = Antiproliferative activity against human MOR/CPR cells measured after 3 days by Celltiter-Glo assay; format: functional, cell-based; details: 72 h; how it was run: as §2
[16] = Antiproliferative activity against human NCI60 cells measured after 48 hrs by SRB assay; format: functional; details: NCI60, 48 h
[17] = Cell cycle arrest in human NCI-H1975 cells assessed as reduction in S phase at 1 uM measured after 24 hrs by DNA dye based flow cytometry; format: functional; how it was run: as §3
[18] = Cell cycle arrest in human MDA-MB-468 cells assessed mitotic index by measuring level of phospho-histone H3 positive cells at 1 uM measured after 24 hrs by DNA dye based flow cytometry (reference value: 2.18); format: functional
[19] = Antiproliferative activity against human MDA-MB-DYT2 cells measured after 96 hrs by Celltiter-Glo assay; format: functional, cell-based; how it was run: as §4
[20] = Antiproliferative activity against human Caov3 cells measured after 96 hrs by Celltiter-Glo assay; format: functional, cell-based; details: Caov-3, 96 h; how it was run: as §4
[21] = Antiproliferative activity against human MDA-MB-435 cells measured after 96 hrs by Celltiter-Glo assay; format: functional, cell-based; details: MDA-MB-435, 96 h; how it was run: as §4
[22] = Cell cycle arrest in human NCI-H1975 cells assessed mitotic index by measuring level of phospho-histone H3 positive cells at 1 uM measured after 24 hrs by DNA dye based flow cytometry (reference value: 1.9); format: functional
[23] = Antiproliferative activity against human MDA-MB-435 cells measured after 48 hrs by SRB assay; format: functional, cell-based; details: MDA-MB-435, 48 h
[24] = Antiproliferative activity against human NCI-H1975 cells measured after 96 hrs by Celltiter-Glo assay; format: functional, cell-based; details: NCI-H1975, 96 h; how it was run: as §4
[25] = Cell cycle arrest in human MDA-MB-468 cells assessed as reduction in S phase at 1 uM measured after 24 hrs by DNA dye based flow cytometry; format: functional; how it was run: as §3
[26] = test system: NCI-H1975; experiment: Induction of microtubule disintegration in human NCI-H1975 cells at 1 uM measured upto 24 hrs by Hoechst staining-based laser scanning microscopic method; format: cell-based
How it was run: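 NCI-H1975 cells, 0.1% DMSO or 1 µM compound for 6, 16 and 24 h; paraformaldehyde-fixed, Triton-permeabilized, BSA-blocked, anti-β-tubulin (1:1000, overnight 4 °C) with Alexa Fluor 647 secondary, Hoechst nuclear counterstain; laser scanning confocal imaging.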

[27] = Antiproliferative activity against human A2780 cells measured after 3 days by Celltiter-Glo assay; format: functional, cell-based; details: A2780, 72 h; how it was run: as §2
[28] = Cell cycle arrest in human NCI-H1975 cells assessed as accumulation in G2/M phase at 1 uM measured after 24 hrs by DNA dye based flow cytometry (reference value: 20%); format: functional; how it was run: as §3
[29] = Cell cycle arrest in human NCI-H1975 cells assessed as accumulation in sub-G1 phase at 1 uM measured after 24 hrs by DNA dye based flow cytometry; format: functional; how it was run: as §3
[30] = Cell cycle arrest in human MDA-MB-468 cells assessed as reduction in G1 phase at 1 uM measured after 24 hrs by DNA dye based flow cytometry; format: functional; how it was run: as §3
[31] = Cell cycle arrest in human NCI-H1975 cells assessed as reduction in G1 phase at 1 uM measured after 24 hrs by DNA dye based flow cytometry; format: functional; how it was run: as §3
[32] = Solubility in seawater assessed as micro-crystal formation at 1 uM by light microscopy; format: physicochemical
How it was run: (§5)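 Compound from 10 mM DMSO stock diluted 10-fold in 96% EtOH, added to seawater with sea urchin embryos; microcrystal formation checked by light microscopy.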

[33] = Antiproliferative activity against human NCI/ADR-RES cells measured after 3 to 4 days by Celltiter-Glo luminescent cell viability assay; format: functional
[34] = Antiproliferative activity against human OVCAR8 cells measured after 3 to 4 days by Celltiter-Glo luminescent cell viability assay; format: functional; details: OVCAR-8
[35] = Solubility in seawater assessed as micro-crystal formation at 2 uM by light microscopy; format: physicochemical; how it was run: as §5
[36] = Solubility in DMSO; format: physicochemical

Row | Structure (SMILES) | EC [1] | EC [3] | EC [5] | IC50 [8] | IC50 [9] | IC50 [11] | IC50 [14] | GI50 [16] | IC50 [19] | IC50 [20] | IC50 [21] | IC50 [23] | IC50 [24] | GI50 [33] | GI50 [34] | other results
1 | COc1cc(C2CC(=O)Nc3c(-c4ccc(F)cc4)nsc32)cc2c1OCO2 (stereo unspecified) | >4 µM | >4 µM | >4 µM |  |  |  |  |  |  |  |  |  |  |  |  | Activity [2]: Active; inhibition of growth at 10 µM [4]: 10.1%
2 | COc1ccc(-c2nsc3c2NC(=O)CC3c2ccsc2)cc1 (stereo unspecified) | 0.005 µM | 0.1 µM | 0.002 µM | 117 nM | 163 nM | 192 nM | 136 nM | 302 nM | 309 nM | 152 nM | 80.7 nM | 23.5 nM | 254 nM |  |  | IC50 [6]: 702 nM; Activity [7]: Active; IC50 [10]: 63 nM; IC50 [12]: 355 nM; IC50 [13]: 187 nM; IC50 [15]: 321 nM; Activity [17]: Active; Activity index [18]: 11.3; Activity index [22]: 6.95; Activity [25]: Active; Activity [26]: Active; IC50 [27]: 229 nM; Activity [28]: 30%; Activity [29]: Active; Activity [30]: Active; Activity [31]: Active
3 | COc1ccc(-c2nsc3c2NC(=O)CC3c2ccc3c(c2)OCO3)cc1 (stereo unspecified) | 0.1 µM | 0.2 µM | 0.01 µM |  |  |  |  | 1550 nM |  |  |  |  |  | 524 nM | 3.04 µM | solubility [32]: Insoluble
4 | COc1ccc(-c2nsc3c2NC(=O)CC3c2cccc(OC)c2)cc1 (stereo unspecified) | 0.05 µM | 0.1 µM | 0.01 µM | 395 nM | 662 nM | 1390 nM | 808 nM | 1550 nM | 1910 nM | 1480 nM | 591 nM | 282 nM | 1980 nM | 420 nM | 3.22 µM | solubility [35]: Insoluble
5 | COc1ccc(-c2nsc3c2NC(=O)CC3c2cc(OC)c3c(c2)OCO3)cc1 (stereo unspecified) | >4 µM | >4 µM | >4 µM |  |  |  |  |  |  |  |  |  |  |  |  | solubility [36]: Soluble
